Test system: Bovine viral diarrhea virus 1
Experiment: Antiviral activity against Bovine viral diarrhea virus assessed as inhibition of viral replication after 24 hrs by cell based luciferase reporter gene assay
Assay type: functional, organism-based
Conditions: Bovine viral diarrhea virus isolates and strains

Row | EC50 | SMILES
1 | 0.0035 µM | Cc1ncc2c3ccccc3n(C)c2c1C

Test system: Hepatitis C virus
Experiment: Antiviral activity against Hepatitis C virus assessed as inhibition of viral replication after 24 hrs by cell based luciferase reporter gene assay
Assay type: functional, organism-based
Conditions: Hepacivirus hominis, 72 h, in the assay text read “after 3 days” for “after 24 hrs”
How it was run: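 Subgenomic HCV RNA replicon cells carrying luciferase (LucNeo#2), maintained in DMEM with 10% FBS, antibiotics and 1 mg/ml geneticin. Seeded at 50,000 cells/ml without geneticin and incubated 24 h. Medium then replaced with medium containing serial compound dilutions for 3 days. Cells washed with PBS and lysed for 10 min; luciferase activity in the lysate read by luminometer.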

Row | SMILES | EC50
2 | O=c1c2ccccc2c2cc(C(O)(C(F)(F)F)C(F)(F)F)ccc2n1Cc1ccc2ccccc2c1 | 8.8 µM
3 | CCCCn1c(=O)c2ccccc2c2c(OC)c(C(O)(C(F)(F)F)C(F)(F)F)c3c(c21)OCO3 | 9.8 µM
4 | CCCCn1c(=O)c2ccc(OC)cc2c2cc(C(O)(C(F)(F)F)C(F)(F)F)ccc21 | 16.6 µM
5 | CCCCn1c(=O)c2c(OC)cccc2c2cc(C(O)(C(F)(F)F)C(F)(F)F)ccc21 | 9.96 µM
6 | CCCCn1c(=O)c2ccccc2c2c(OC)c(C(O)(C(F)(F)F)C(F)(F)F)ccc21 | 7.2 µM
7 | COCCn1c(=O)c2ccccc2c2cc(C(O)(C(F)(F)F)C(F)(F)F)ccc21 | 5.4 µM
8 | CCCCn1c(=O)c2ccccc2c2cc(C(O)(C(F)(F)F)C(F)(F)F)c(OC)cc21 | 3.4 µM
9 | CCCCn1c(=O)c2cc(OC)ccc2c2c(OC)c(C(O)(C(F)(F)F)C(F)(F)F)c3c(c21)OCO3 | 12 µM
10 | CCCCn1c(=O)c2ccccc2c2cc(C(O)(C(F)(F)F)C(F)(F)F)c(F)cc21 | 5.3 µM
11 | CCCCn1c(=O)c2cc(OC)ccc2c2c(OC)c(C(O)(C(F)(F)F)C(F)(F)F)cc(OC)c21 | 6.1 µM
12 | CCCCn1c(=O)c2cccc(OC)c2c2cc(C(O)(C(F)(F)F)C(F)(F)F)ccc21 | 5 µM
13 | CCCCn1c(=O)c2ccccc2c2c(OC)c(C(O)(C(F)(F)F)C(F)(F)F)cc(OC)c21 | 5.7 µM
14 | CCCCn1c(=O)c2ccccc2c2cc(C(O)(C(F)(F)F)C(F)(F)F)c(C)cc21 | 5.6 µM

Now from value to compound:

Row | EC50 | SMILES
15 | 3.2 µM | CCCCn1c(=O)c2ccccc2c2cc(C(O)(C(F)(F)F)C(F)(F)F)ccc21
16 | 2.6 µM | CCCCn1c(=O)c2ccccc2c2cc(C(O)(C(F)(F)F)C(F)(F)F)c(OC)c(OC)c21
17 | 2.4 µM | CCCCn1c(=O)c2ccccc2c2cc(C(O)(C(F)(F)F)C(F)(F)F)cc(F)c21
18 | 2.3 µM | CCCCn1c(=O)c2cc3c(cc2c2cc(C(O)(C(F)(F)F)C(F)(F)F)ccc21)OCO3
19 | 2.1 µM | CCCCn1c(=O)c2ccccc2c2cc(C(O)(C(F)(F)F)C(F)(F)F)cc(C)c21
20 | 1.8 µM | CCCCn1c(=O)c2cc(OC)ccc2c2cc(C(O)(C(F)(F)F)C(F)(F)F)c(OC)c(OC)c21
21 | 1.73 µM | CCCCn1c(=O)c2cc3c(cc2c2cc(C(O)(C(F)(F)F)C(F)(F)F)c4c(c21)OCO4)OCO3
22 | 1.1 µM | CCCCn1c(=O)c2ccccc2c2cc(C(O)(C(F)(F)F)C(F)(F)F)cc(OC)c21
23 | 0.98 µM | CCCCn1c(=O)c2cc(OC)ccc2c2cc(C(O)(C(F)(F)F)C(F)(F)F)ccc21
24 | 0.51 µM | CCCCn1c(=O)c2cc(OC)ccc2c2cc(C(O)(C(F)(F)F)C(F)(F)F)cc(OC)c21
25 | 0.29 µM | CCCCn1c(=O)c2ccccc2c2cc(C(O)(C(F)(F)F)C(F)(F)F)c3c(c21)OCO3
26 | 0.18 µM | CCCCn1c(=O)c2cc(OC)ccc2c2cc(C(O)(C(F)(F)F)C(F)(F)F)c(OC)cc21
27 | 0.05 µM | CCCCn1c(=O)c2cc(OC)ccc2c2cc(C(O)(C(F)(F)F)C(F)(F)F)c3c(c21)OCO3
